Source: ChEMBL document CHEMBL1121899, “Biological activities of photoaffinity labeling analogues of kinins and their irreversible effects on kinin receptors” (1981)
Where a SMILES comes first, the peptide text is derived from it.

Key:
Oryctolagus cuniculus [1] = organism: Oryctolagus cuniculus; assay: In vitro 50 % Maximal response in rabbit aorta expressing B1 receptor; format: functional; details: read-out: ED50 (the source's name)
Oryctolagus cuniculus [2] = organism: Oryctolagus cuniculus; assay: Competitive protection towards rabbit aorta in the presence of light; format: functional
Summary of the method: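 Rabbit aorta strips (B1), with cycloheximide 10 µg/mL present after 3 h equilibration. Tissue pretreated with 50 µM [Leu⁸,des-Arg⁹]BK before the photolabel, scavenger (4'-amino)Phe 100 µM, and 10 min irradiation around 365 nm (18 mW/cm²). Residual [des-Arg⁹]BK response read 60 min after treatment, relative to reference tissues.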

[3] = biological target: T1, B1 bradykinin receptor (Homo sapiens) (UniProt P46663); assay: Intrinsic activity was determined; format: functional; details: Oryctolagus cuniculus
T1 sequence (whole entry): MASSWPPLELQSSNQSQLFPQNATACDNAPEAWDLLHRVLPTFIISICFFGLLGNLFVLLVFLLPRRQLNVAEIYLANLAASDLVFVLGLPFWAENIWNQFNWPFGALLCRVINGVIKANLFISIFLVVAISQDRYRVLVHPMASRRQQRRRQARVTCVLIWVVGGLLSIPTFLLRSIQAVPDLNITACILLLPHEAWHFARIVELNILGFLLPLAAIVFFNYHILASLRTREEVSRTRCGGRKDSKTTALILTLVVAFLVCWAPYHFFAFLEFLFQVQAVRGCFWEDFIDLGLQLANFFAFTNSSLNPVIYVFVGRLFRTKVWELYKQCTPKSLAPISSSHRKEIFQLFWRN

Oryctolagus cuniculus [4] = organism: Oryctolagus cuniculus; assay: The compound was tested in vitro on rabbit aorta for residual response in presence of ultraviolet light; format: functional
Summary of the method: (§1)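 Aorta strips in cycloheximide were challenged twice with [des-Arg⁹]BK and checked with 3 µM noradrenaline and 0.2 µM [Sar¹]angiotensin II. They were then incubated with 100 µM (4'-amino)Phe plus the photolabel and irradiated 10 min around 365 nm (18 mW/cm²). This was done once or twice. Residual [des-Arg⁹]BK response at 60 min was expressed as percent of reference tissues.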

Oryctolagus cuniculus [5] = organism: Oryctolagus cuniculus; assay: The compound was tested in vitro on rabbit aorta for residual response in absence of ultraviolet light; format: functional
Summary of the method: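 Aorta strips were treated as in the photolabeling protocol but without light, or with light alone. Residual [des-Arg⁹]BK response was measured 60 min later against reference tissues. Darkroom testing was done in triplicate for the visible-light-absorbing analogue.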

[6] = biological target: T2, B2 bradykinin receptor (Homo sapiens) (UniProt P30411); assay: In vitro 50 % Maximal response in jugular vein expressing B2 receptor; format: functional; details: Oryctolagus cuniculus
T2 sequence (whole entry): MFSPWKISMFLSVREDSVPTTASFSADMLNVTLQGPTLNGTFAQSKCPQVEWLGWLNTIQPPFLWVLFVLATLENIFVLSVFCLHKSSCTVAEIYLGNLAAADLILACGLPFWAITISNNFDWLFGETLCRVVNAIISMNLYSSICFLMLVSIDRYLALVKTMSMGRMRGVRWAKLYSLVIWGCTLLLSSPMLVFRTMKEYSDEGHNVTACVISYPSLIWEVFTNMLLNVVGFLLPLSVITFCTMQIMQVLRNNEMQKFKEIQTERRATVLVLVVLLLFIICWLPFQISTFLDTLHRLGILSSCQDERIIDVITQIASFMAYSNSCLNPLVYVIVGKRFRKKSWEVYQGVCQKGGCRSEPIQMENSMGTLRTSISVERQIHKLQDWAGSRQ
Summary of the method: (§2)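 Isolated rabbit jugular vein strips were equilibrated about 2 h with protease inhibitor SQ 14225 (100 ng/mL) under incandescent light, with no UV. pD₂ was taken as −log of the half-maximal concentration. Relative affinity is given as percent of BK. Specificity was checked by desensitization with BK or an analogue. Antagonists were given as pA₂ from the ID₅₀ that reduces a double agonist dose to a single-dose response.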

Oryctolagus cuniculus [7] = organism: Oryctolagus cuniculus; assay: The compound was tested in vitro (2.0 uM) on rabbit jugular vein for residual response in absence of ultraviolet light; format: functional
Summary of the method: (§3)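 Jugular vein strips were treated exactly as in the photolabeling protocol (scavenger 100 µM (4'-amino)Phe plus analogue) but without light. Residual BK response was measured 60 min after the last treatment against reference tissues. Results were discarded if reference tissues lost over 25% sensitivity.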

[8] = biological target: T2, B2 bradykinin receptor (Homo sapiens); assay: Percent agonistic activity in rabbit jugular vein expressing B2 receptor relative to bradykinin; format: functional; details: Oryctolagus cuniculus; summary of the method: as §2
Oryctolagus cuniculus [9] = organism: Oryctolagus cuniculus; assay: The compound was tested in vitro (0.1 uM) on rabbit jugular vein for residual response in presence of ultraviolet light; format: functional
Summary of the method: (§4)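 Jugular vein strips were challenged twice with BK and checked with 1 µM [Nle¹¹]substance P and 7 µM histamine. They were then incubated with 100 µM (4'-amino)Phe plus the photolabel and irradiated 10 min around 365 nm (18 mW/cm²) at maximal contraction or after 5 min. This was done once or twice. BK response at 60 min was expressed as percent of reference tissues, rechecked every 45 min.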

Oryctolagus cuniculus [10] = organism: Oryctolagus cuniculus; assay: The compound was tested in vitro (0.2 uM) on rabbit jugular vein for residual response in presence of ultraviolet light; format: functional; summary of the method: as §4
Oryctolagus cuniculus [11] = organism: Oryctolagus cuniculus; assay: The compound was tested in vitro (3 uM) on rabbit jugular vein for residual response in absence of ultraviolet light; format: functional; summary of the method: as §3
[12] = test system: B2 bradykinin receptor (Oryctolagus cuniculus); assay: Agonistic activity (pD2) in rabbit jugular vein expressing B2 receptor relative to bradykinin
[13] = test system: B2 bradykinin receptor (Oryctolagus cuniculus); assay: Relative affinity against B2 receptor relative to bradykinin
Oryctolagus cuniculus [14] = organism: Oryctolagus cuniculus; assay: The compound was tested (0.5 micro M) in vitro on rabbit jugular vein for residual response in presence of ultraviolet light; format: functional; summary of the method: as §4
[15] = test system: B2 bradykinin receptor (Oryctolagus cuniculus); assay: In vitro 50 % Maximal response in rabbit jugular vein expressing B2 receptor
[16] = test system: B2 bradykinin receptor (Oryctolagus cuniculus); assay: In vitro 50 % Maximal response in jugular vein expressing B2 receptor
Oryctolagus cuniculus [17] = organism: Oryctolagus cuniculus; assay: Competitive protection towards rabbit jugular vein in the presence of light; format: functional
Summary of the method: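 Rabbit jugular vein strips (B2), with SQ 14225 100 ng/mL present after about 2 h equilibration. 5 µM BK added before the photolabel, scavenger (4'-amino)Phe 100 µM, and 10 min irradiation around 365 nm (18 mW/cm²). Residual BK response read 60 min after treatment, relative to reference tissues.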

Oryctolagus cuniculus [18] = organism: Oryctolagus cuniculus; assay: The compound was tested in vitro (1.0 uM) on rabbit jugular vein for residual response in presence of ultraviolet light; format: functional; summary of the method: as §4
Oryctolagus cuniculus [19] = organism: Oryctolagus cuniculus; assay: The compound was tested in vitro (0.1 uM) on rabbit aorta for residual response in presence of ultraviolet light; format: functional; details: in the assay text read “rabbit jugular vein” for “rabbit aorta”; summary of the method: as §1

Compound	Alpha E [3]	ED50 [6] [nM]	Relative affinity [8] [%]	other results
[N-]=[N+]=Nc1ccc(C[C@H](NC(=O)[C@@H]2CCCN2C(=O)[C@H](CO)NC(=O)[C@H](Cc2ccccc2)NC(=O)CNC(=O)[C@@H]2CCCN2C(=O)[C@@H]2CCCN2C(=O)[C@@H](N)CCCN=C(N)N)C(=O)O)cc1	0			EC50 (Oryctolagus cuniculus [1]): 8560 nM; Competitive protection (Oryctolagus cuniculus [2]): 95; Response (Oryctolagus cuniculus [4]): 37%
N#[N+]c1ccc(C[C@H](NC(=O)[C@@H]2CCCN2C(=O)[C@H](CO)NC(=O)[C@H](Cc2ccccc2)NC(=O)CNC(=O)[C@@H]2CCCN2C(=O)[C@@H]2CCCN2C(=O)[C@@H](N)CCCN=C(N)N)C(=O)O)cc1	1			Response (Oryctolagus cuniculus [5]): 95%; EC50 (Oryctolagus cuniculus [1]): 824 nM
N#[N+]c1ccc(C[C@H](NC(=O)[C@@H]2CCCN2C(=O)[C@H](CO)NC(=O)[C@H](Cc2ccccc2)NC(=O)CNC(=O)[C@@H]2CCCN2C(=O)[C@@H]2CCCN2C(=O)[C@@H](N)CCCN=C(N)N)C(=O)N[C@@H](CCCN=C(N)N)C(=O)O)cc1 (HELM PEPTIDE1{R.P.P.G.F.S.P.[N#[N+]c1ccc(C[C@H](N[*:1])C(=O)[*:2])cc1].R}$$$$V2.0)	1	25	9	Response (Oryctolagus cuniculus [7]): 94%
NC(N)=NCCC[C@H](NC(=O)[C@H](Cc1ccc([N+](=O)[O-])cc1)NC(=O)[C@@H]1CCCN1C(=O)[C@H](CO)NC(=O)[C@H](Cc1ccccc1)NC(=O)CNC(=O)[C@@H]1CCCN1C(=O)[C@@H]1CCCN1C(=O)[C@@H](N)CCCN=C(N)N)C(=O)O (HELM PEPTIDE1{R.P.P.G.F.S.P.[O=C([C@H](Cc1ccc([N+](=O)[O-])cc1)N[*:1])[*:2]].R}$$$$V2.0)	1	6.6	25	Response (Oryctolagus cuniculus [9]): 91%
[N-]=[N+]=Nc1ccc(C[C@H](NC(=O)[C@@H]2CCCN2C(=O)[C@H](CO)NC(=O)[C@H](Cc2ccccc2)NC(=O)CNC(=O)[C@@H]2CCCN2C(=O)[C@@H]2CCCN2C(=O)[C@@H](N)CCCN=C(N)N)C(=O)N[C@@H](CCCN=C(N)N)C(=O)O)cc1 (HELM PEPTIDE1{R.P.P.G.F.S.P.[[N-]=[N+]=Nc1ccc(C[C@H](N[*:1])C(=O)[*:2])cc1].R}$$$$V2.0)	1	7	23	Response (Oryctolagus cuniculus [10]): 85%
N#[N+]c1ccc(C[C@H](NC(=O)CNC(=O)[C@@H]2CCCN2C(=O)[C@@H]2CCCN2C(=O)[C@@H](N)CCCN=C(N)N)C(=O)N[C@@H](CO)C(=O)N2CCC[C@H]2C(=O)N[C@@H](Cc2ccccc2)C(=O)N[C@@H](CCCN=C(N)N)C(=O)O)cc1 (HELM PEPTIDE1{R.P.P.G.[N#[N+]c1ccc(C[C@H](N[*:1])C(=O)[*:2])cc1].S.P.F.R}$$$$V2.0)	1	25		Response (Oryctolagus cuniculus [11]): 92%; pD [12]: 7.73 M; Relative affinity [13]: 9%
NC(N)=NCCC[C@H](NC(=O)[C@H](Cc1ccccc1)NC(=O)[C@@H]1CCCN1C(=O)[C@H](CO)NC(=O)[C@H](Cc1ccc([N+](=O)[O-])cc1)NC(=O)CNC(=O)[C@@H]1CCCN1C(=O)[C@@H]1CCCN1C(=O)[C@@H](N)CCCN=C(N)N)C(=O)O (HELM PEPTIDE1{R.P.P.G.[O=C([C@H](Cc1ccc([N+](=O)[O-])cc1)N[*:1])[*:2]].S.P.F.R}$$$$V2.0)	1		7	Response (Oryctolagus cuniculus [14]): 88%; pD [15]: 7.62 M; ED50 [16]: 24 nM
[N-]=[N+]=Nc1ccc(C[C@H](NC(=O)CNC(=O)[C@@H]2CCCN2C(=O)[C@@H]2CCCN2C(=O)[C@@H](N)CCCNC(=N)N)C(=O)N[C@@H](CO)C(=O)N2CCC[C@H]2C(=O)N[C@@H](Cc2ccccc2)C(=O)N[C@@H](CCCNC(=N)N)C(=O)O)cc1 (HELM PEPTIDE1{R.P.P.G.[[N-]=[N+]=Nc1ccc(C[C@H](N[*:1])C(=O)[*:2])cc1].S.P.F.R}$$$$V2.0)	1	10	17	Competitive protection (Oryctolagus cuniculus [17]): 91; Response (Oryctolagus cuniculus [18]): 44%
H-RPPGFSPFR-OH [BRADYKININ]	1	1.65	100	Response (Oryctolagus cuniculus [19]): 92%
